From PMC10012268 (ACS Infectious Diseases, 2023) come the findings set out here.

For series [1], the system named is P. berghei EEFs. The series is described as follows: Exoerythrocytic stage assay. The series is classed as cell-based. The settings on record: Plasmodium berghei, 48 h, read-out: Pb liver stage EEFs EC50 (SD).
Series [2] can be described thus: LogD at pH 7.4. The series is classed as physicochemical. The settings on record: 1-octanol/phosphate-buffered saline (1:1, v/v).
Series [3] deals with Pf Dd2 parental line. The series is described as follows: 3H-hypoxanthine 72 h assay, Dd2 parental line. To be noted: Plasmodium falciparum, DD2, read-out: Pf Dd2 EC50, Dd2 parental line, 3H-hypoxanthine 72 h; average of two experiments. The series is classed as cell-based.
In series [4] the test system is 7G8. Description: 3H-hypoxanthine 72 h assay, 7G8. To be noted: Plasmodium falciparum, 7G8, read-out: Pf multidrug-resistant strain EC50 7G8. The series is classed as cell-based.
In series [5] the test system is RF12. The series is described as follows: 3H-hypoxanthine 72 h assay, RF12. The series is classed as cell-based. To be noted: Plasmodium falciparum, read-out: Pf multidrug-resistant strain EC50 RF12.
Series [6] in a line: Hepatocyte stability, rat. The series is classed as in vitro ADME. To be noted: pooled rat hepatocytes. The method in brief: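 Test compound (1 μM) in Krebs–Henseleit buffer was incubated with pooled rat hepatocytes (1 × 10^6 cells/mL) at 37 °C, 5% CO2, with samples from 0 to 90 min. Reactions were quenched with ice-cold acetonitrile and centrifuged, and supernatants were analysed by LC–MS/MS. Half-life and CLint were derived from parent remaining. Run in duplicate.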

Series [7] can be described thus: Liver microsome stability, human. The series is classed as in vitro ADME. In general terms: Microsomes from liver hold many membrane-bound enzymes, among them those of drug oxidation.
The test system of series [8] is K1. Description: 3H-hypoxanthine 72 h assay, K1. The series is classed as cell-based. To be noted: Plasmodium falciparum, K1, read-out: Pf multidrug-resistant strain EC50 K1.
Series [9] is described as follows: Kinetic aqueous solubility. The series is classed as physicochemical. The settings on record: kinetic in PBS. An outline of the steps:
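Miniaturised shake flask: test compound (200 μM) in PBS pH 7.4 was shaken at 600 rpm, 25 °C for 2 h, filtered, and the filtrate half-diluted in acetonitrile. Run in duplicate.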

In series [10] the test system is drug-resistant P. falciparum strains. Description: Profiling against a selection of multidrug-resistant parasites. The series is classed as cell-based, Plasmodium falciparum. An outline of the steps:
(§1)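 Asexual blood-stage parasites in hypoxanthine-free RPMI 1640 with HEPES, NaHCO3, neomycin (100 μg/mL) and Albumax II (5 g/L). Infected blood (0.3% parasitemia, 2.5% hematocrit) was exposed to a 10-point serial dilution at 37 °C under 93% N2/4% CO2/3% O2. After 48 h, [3H]-hypoxanthine (0.5 μCi/well) was added for 24 h more. Scintillation cpm were normalised to untreated controls, and logit regression gave values as means of two experiments.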

For series [11], the system named is P. falciparum NF54 female gametes. The series is described as follows: Dual gamete formation assay. The series is classed as cell-based. The settings on record: Plasmodium falciparum, NF54, read-out: female gamete EC50. The method in brief: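 Stage V NF54 gametocyte cultures with >0.2% exflagellation were diluted to 12.5 million cells/mL in gametocyte medium containing 10% human serum and no Albumax. They were dispensed warm (625,000 cells/well) onto the test compound. After ookinete medium was added, plates went to 4 °C for 4 min and then 28 °C for 5 min, followed by 24 h at 28 °C in the dark. Female gametes (Pfs25) were scored from one fluorescence image per well.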

Series [12] deals with HepG2. The series is described as follows: HepG2 host cell viability in the liver stage panel. The settings on record: Homo sapiens, HepG2, 48 h, read-out: HepG2 EC50 (liver stage). The series is classed as cell-based.
Series [13] deals with NF54. Description: 3H-hypoxanthine 72 h assay, NF54. The series is classed as cell-based. The settings on record: Plasmodium falciparum, NF54, read-out: Pf multidrug-resistant strain EC50 NF54.
Series [14] concerns P. berghei ANKA parasites expressing GFP. Description: Peter's 4 day P. berghei mouse model. The series is classed as in vivo. To be noted: 20 mg/kg p.o. q.d. days 0-3. The method in brief:
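Swiss mice (four per group) were infected IV with 1 × 10^7 P. berghei ANKA GFPcon-infected erythrocytes from donor mice. Dosing was oral once daily for 4 days, starting 2 h post-infection: test compound at 20 mg/kg in 20% DMSO/60% propylene glycol/20% water, or chloroquine at 10 mg/kg in water. Day-4 parasitemia was measured as GFP+ cells per 100,000 events and by Giemsa smears, with reduction calculated against vehicle.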

The test system of series [15] is Pf Dd2 strain with an I22L mutation in the Qi site cyt b. Description: 3H-hypoxanthine 72 h assay, Dd2 cyt b. The series is classed as cell-based, Plasmodium falciparum. An outline of the steps:
as §1

The subject of series [16] is Pf SB1-A6 strain with a CNV (∼2-fold) and a C276F mutation in DHODH. The series is described as follows: SB1-A6 asexual-stage assay. The series is classed as cell-based. To be noted: Plasmodium falciparum, 72 h, read-out: SB1-A6 EC50. An outline of the steps:
(§2)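 Parasites were sorbitol-synchronised one cycle before setup. Ring stages at 0.5% parasitemia and 2% hematocrit were plated onto twofold compound dilutions and incubated at 37 °C for 72 h. Cells were fixed in 0.25% glutaraldehyde (RT, 30 min), stained with 2.5× SYBR Green (37 °C, 30 min) and counted by flow cytometry. EC50 is the average of three independent experiments.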

The test system of series [17] is Pf Dd2 expressing ScDHODH. The series is described as follows: ScDHODH asexual-stage assay. The series is classed as cell-based. To be noted: Plasmodium falciparum, DD2, 72 h, read-out: Dd2 ScDHODH EC50. The method in brief: as §2
Series [18] can be described thus: Liver microsome stability, mouse. The series is classed as in vitro ADME. To be noted: pooled mouse liver microsomes. An outline of the steps:
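Test compound (1 μM, phosphate buffer) was incubated with pooled mouse liver microsomes (0.5 mg/mL) at 37 °C, with and without an NADPH regeneration system, sampling at 0, 5, 20, 30, 45 and 60 min. Run in duplicate.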

The nature of series [19]: Plasma bioanalysis in the P. berghei mouse model. The series is classed as in vivo. To be noted: 20 mg/kg oral. An outline of the steps:
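Blood was sampled from P. berghei-infected mice at 2, 6 and 22 h after the first oral 20 mg/kg dose. Plasma compound concentrations were quantified by LCMS.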

Series [20] concerns mitochondrial electron transport chain of P. falciparum 3D7 asexual parasites. Description: ETC biosensor / oxygen consumption rate. The settings on record: for OCR upon addition of TMPD: after compound (5 μM), TMPD (cytochrome c electron donor) added; for effect on malate-dependent oxygen consumption rate (OCR): compounds at 5 μM, malate as the energy source. The series is classed as cell-based, Plasmodium falciparum. The method in brief:
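Magnet-purified trophozoite-infected RBCs were saponin-released (0.05%, 37 °C, 3 min) and washed. Parasites were suspended in MAS buffer with 25 mM malate and 0.002% digitonin and seeded at 5 × 10^6 per Cell-Tak-coated well (800g, 10 min). Seahorse XFe96 OCR was read at baseline, after test compound (5 μM final), after TMPD (0.2 mM) with ascorbate (2 mM), then after NaN3 (10 mM). Each cycle was 20 s mix, 1 min wait, 2.5 min measure.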

In series [21] the test system is P. falciparum 3D7 parasites. The series is described as follows: P. falciparum 3D7 asexual-stage parasite LDH viability assay. The series is classed as cell-based, Plasmodium falciparum.
Series [22] deals with 41 resistant 3D7 P. falciparum populations (V259L cyt b Qo site mutation). The series is described as follows: LDH growth assay against 41 resistant populations. The settings on record: Plasmodium falciparum, 3D7, read-out: EC50 against all three populations. The series is classed as cell-based. The method in brief: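 Three 3D7 clonal populations were selected by exposure to test compound starting at 2 × EC50, monitored by Giemsa smears and stepped up after recovery. Synchronised ring-stage parasites were then grown 72 h on predispensed compound in RPMI/AlbuMAX and frozen at −80 °C overnight. LDH activity was read with APAD/NBT absorbance at 650 nm.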

“And” between values parts separate entries of the source, which are not always exact repeats. Equal values may be shown once. A value given as a limit tells only on which side of the number the result lay.

The term EC50 denotes the midpoint of the concentration-response curve. The term logD denotes lipophilicity at a set pH, counting ionised and neutral species. High values mean higher lipophilicity, low ones lower lipophilicity. By hepatocyte CLint is commonly meant the capacity of the preparation to metabolise the compound, expressed as a volume cleared per time. For the compound `CCOC(=O)c1cn(CC)c2cc(N3CCC(C)CC3)c(F)cc2c1=O` [Compound 21, Ethyl 1-Ethyl-6-fluoro-7-(4-methyl-1-piperidyl)-4-oxo-quinoline-3-carboxylate], the EC50 is 24 nM in series [1]; 55 nM in series [3]; 38 nM in series [4]; 20 nM in series [5]; 48 nM in series [8]; above 25000 nM in series [11]. For the same compound, the EC50 in series [12] was above 50000 nM; in series [13], 65 nM. For the same compound, in series [2], the logD at 2 h is 3.2. In addition, in series [6], the hepatocyte CLint at 1 μM is above 92.4 µL/min/1e6 cells. Further, the “liver microsomes human CLint” value in series [7] came to 205.2 µL/min/mg. Further, in series [9], the “aqueous solubility pH 7.4” value turned out to be 22.9 μM. The “potency against each drug-resistant strain compared to the Dd2 and NF54 wild-type parasites” value in [10] is recorded as “equipotent”.
For orientation: microsomal CLint means the rate of metabolic loss divided by the concentration. For `CCn1cc(-c2nc(C)no2)c(=O)c2cc(F)c(N3CCC(C)CC3)cc21` [Compound 17, 1-Ethyl-6-fluoro-3-(3-methyl-1,2,4-oxadiazol-5-yl)-7-(4-methyl-1-piperidyl)quinolin-4-one], the EC50 was below 1 nM in series [1]; 10 nM in [3]; 9 nM in series [4]; 6 nM in series [5]; 1800 nM in [16]; 9 nM in series [8]. For the same compound, the EC50 was 1700 nM in series [17], above 25000 nM in series [11], above 50000 nM in series [12] and 12 nM in series [13]. Moreover, the “% parasitemia” value in series [14] (average for four mice on day 4) turned out to be 8.1%. Further, the “% reduction in parasitemia” value in [14] (versus the vehicle control, four mice, day 4) was 56% and 56.2%. Moreover, in [2], the logD at 2 h is 2.6. For the same compound, the “difference in sensitivity between the ELQ-300 resistant Dd2 strain and the Dd2 parental strain” value in [15] is given as “no difference in sensitivity”. This compound gave a hepatocyte CLint at 1 μM in [6] of 53.8 µL/min/1e6 cells. For the same compound, in [18], the microsomal CLint at 1 μM worked out at 16.2 µL/min/mg. For the same compound, the “potency against each drug-resistant strain compared to the Dd2 and NF54 wild-type parasites” value in series [10] was “equipotent”. For the same compound, the absorption result in series [19] is reported as “moderate absorption”. For the same compound, the “time for which total plasma concentration exceeds the in vitro EC99” value in series [19] (after dose 1) was “approximately 12 h”. Also, the “OCR upon addition of TMPD” value in series [20] is “rescued”. Besides, in series [20], the “effect on malate-dependent oxygen consumption rate (OCR)” value was “significantly reduce the OCR”. Besides, the “in vitro EC99” value in series [21] was found to be 0.030 µM.
In turn, `CCn1cc(-c2nc(C)no2)c(=O)c2cc(F)c(N3CCC(Cc4ccccc4)CC3)cc21` [Compound 41, 7-(4-Benzyl-1-piperidyl)-1-ethyl-6-fluoro-3-(3-methyl-1,2,4-oxadiazol-5-yl)quinolin-4-one] showed a logD at 2 h in [2] of 4.2. In addition, the EC50 amounted to 4 nM in series [3]; 3 nM in series [4]; 2 nM in series [5]; 480 nM in series [16]; 5 nM in series [8]; 860 nM in series [17]. Besides, the EC50 in series [22] was around 800 nM; in series [13], 5 nM. Besides, the “difference in sensitivity between the ELQ-300 resistant Dd2 strain and the Dd2 parental strain” value in [15] is “no difference in sensitivity”. In [6], this compound registered a hepatocyte CLint at 1 μM of 24.7 µL/min/1e6 cells. The compound also returned a microsomal CLint at 1 μM in [18] of 44.1 µL/min/mg. Also, in series [10], the “potency against each drug-resistant strain compared to the Dd2 and NF54 wild-type parasites” value was “equipotent”. Also, in series [20], the “OCR upon addition of TMPD” value is “rescued”. Also, the “effect on malate-dependent oxygen consumption rate (OCR)” value in series [20] is “significantly reduce the OCR”. Besides, in series [21] (3D7 parasite EC50 compared to 17), the “fold more potent than 17” value amounted to 2 fold.
